According to the RNAGym collection of RNA variant scans (doi:10.1038/s41586-018-0170-7):

B1: tRNA (parent)
chain: GUUCCGUUGGCGUAAUGGUAACGCGUCUCCCUCCUAAGGAGAAGACUGCGGGUUCGAGUCCCGUACGGAACG

Variants of: B1
Test: yeast fitness, log relative to wild type (ln ratio); higher = fitter; tRNA-Arg(CCU), competitive growth, 37 C, 1 M NaCl
Summary of the method: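 Two independent transformations put a combinatorial tRNA-Arg(CCU) variant library on a HIS3 centromeric plasmid into BY4742 lacking the chromosomal gene. Pools were grown in SC-HIS at 30 °C for 4 generations, then in SC-HIS 1M NaCl at 37 °C for ~6.5 generations (~26.5 h), with three outputs taken per input. Fitness compares a genotype's generations with the wild type's as a natural log ratio. Those generations are OD-scaled log2 output/input frequencies, inverse-variance weighted across replicates, from 125 bp paired-end Illumina counts.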

Variant	yeast fitness (ln)
U2C G6U C27U A70U	-0.153
U2C G6U C66U A69G A70G C71U	-0.346
U2C G6U C27U A43C A70U C71U	-0.253
U2C G6U C46U A69G A70U C71U	-0.216
U2C G6U C46U A69G C71U	-0.0672
U2G A70U C71U	-0.017
U2C G6U C27U A43C C46U C66A A69G A70G C71U	-0.0738
U2G A70G	-0.0201
U2G A70U	-0.00577
U2G A43C C46U C66A A70U	-0.0637
U2G A43C C46U C66A A70G	-0.119
U2G A43C C66U A69G A70U C71U	-0.468
U2G A43C A69G A70U C71U	-0.382
U2C G6U C27U A43C A70G C71U	-0.324
U2C G6U C27U A69G A70G C71U	-0.157
U2G C27U A43C C46U C66U A69G	-0.231
U2G C27U A43C A69G A70U	-0.267
U2G C27U A43C A69G A70G	-0.238
U2C G6U C46U C66A A69G A70U	-0.143
U2C G6U C46U C66A A69G A70G	0.0157
U2G C27U A43C C66U A69G C71U	-0.354
U2G A43C C46U	-0.0426
U2G A43C C46U C66U A69G C71U	-0.279
U2G C27U A43C C46U C66A A70U	-0.0794

Variant	yeast fitness (ln)
U2G C27U A43C C46U C66A A70G	-0.16
U2C G6U C27U C46U C66A A70G	-0.0216
U2C G6U C27U C46U C66A A70U	-0.29
U2G A43C C66U	-0.19
U2G A43C C66A	-0.0672
U2C G6U C27U A43C C46U C66A A70U C71U	-0.164
U2C G6U C46U C66U A70G C71U	-0.0117
U2C G6U C27U A43C C66A A69G A70U C71U	-0.398
U2G A43C C46U C66U A69G A70G C71U	-0.244
U2C G6U C27U C66A A70U C71U	-0.26
U2C G6U C46U A70U C71U	-0.0786
U2G A43C C46U C66U A70G C71U	-0.156
U2C G6U C27U C46U C66U A70U C71U	-0.335
U2C G6U C27U A43C C46U C66U C71U	-0.299
U2C G6U C27U C46U C66U A69G A70U C71U	-0.546
U2C G6U C27U A70U C71U	-0.136
U2G A70G C71U	-0.268
U2G C27U A43C C46U A69G A70G C71U	-0.132
U2G A43C C46U C66U A69G A70U C71U	-0.413
U2C G6U C27U C66A A69G A70G	-0.0927
U2C G6U C46U C66A C71U	-0.211
U2G C27U A43C C66A A70G C71U	-0.257
U2C G6U C27U C66A	-0.24
U2C G6U C27U C66U	-0.0859

Variant	yeast fitness (ln)
U2G C27U A43C C46U C66U A69G A70G	-0.275
U2G C27U A43C C46U C66U A69G A70U	-0.221
U2G C27U A43C A69G A70U C71U	-0.364
U2C G6U C27U A43C C46U C66A	0.00284
U2C G6U C27U A43C C46U C66U	-0.0875
U2C G6U C27U A43C C46U A70G	-0.204
U2C G6U C27U A43C C46U A70U	-0.151
U2C G6U C27U A43C C46U C71U	-0.17
U2C G6U C27U A43C A69G A70G	-0.242
U2C G6U C27U A43C A69G A70U	-0.271
U2G A43C C66A A69G A70U C71U	-0.28
U2C G6U C27U C66A C71U	-0.15
U2G C27U A43C C46U C71U	-0.0621
U2C G6U C27U C66U A69G A70G C71U	-0.288
U2C G6U C66A A69G A70G C71U	-0.00896
U2C G6U C27U A43C C46U C66A A70G C71U	-0.0138
U2G C27U A43C A69G	-0.0811
U2C G6U C27U A43C C46U C66A A69G A70U C71U	-0.26
U2G C27U A43C C66A A69G A70G C71U	-0.305
U2C G6U C66U A70U C71U	-0.233
U2G A43C C66U A70G C71U	-0.22
U2C G6U C27U C46U C66A A69G A70G C71U	-0.0348
U2C G6U C27U A43C C66U A70U C71U	-0.363
U2C G6U C27U C66U C71U	-0.265

Variant	yeast fitness (ln)
U2C G6U C27U A43C C66U A69G A70G	-0.426
U2G A69G A70G C71U	-0.191
U2G A43C C66U A70U C71U	-0.351
U2C G6U C27U A43C C66U A69G A70U C71U	-0.419
U2G A43C C46U A70G	-0.0614
U2G A43C C46U A70U	0.00593
U2C G6U C27U A69G A70G	-0.191
U2C G6U C27U A69G A70U	-0.111
U2C G6U C46U C66U C71U	-0.112
U2G C27U A43C A70G C71U	-0.151
U2C G6U C66A C71U	-0.294
U2G C27U A43C C66A A70U C71U	-0.319
U2C G6U C27U C66U A69G A70U C71U	-0.566
U2G C27U A43C C66U A70G	-0.257
U2G A43C A69G	0.00792
U2G C27U A43C C66U A69G A70G C71U	-0.402
U2C G6U C27U C46U C66A A69G A70U C71U	-0.319
U2C G6U C27U C46U C66A A69G A70U	-0.114
U2C G6U C27U C46U C66A A69G A70G	-0.035
U2G A43C C66U A69G A70G C71U	-0.304
U2C G6U C27U C46U C66U A70G	-0.0763
U2C G6U C27U C46U C66U A70U	-0.132
U2G C27U A43C C46U A70G	-0.227
U2G C27U A43C C46U A70U	-0.00371

Variant	yeast fitness (ln)
U2C G6U C27U	-0.0654
U2C G6U A43C C66U C71U	-0.349
U2C G6U C27U C46U A70G	-0.0953
U2C G6U C27U C46U A70U	-0.13
U2C G6U C27U A43C A70U	-0.2
U2C G6U C27U A43C A70G	-0.18
U2G A43C C46U C66A A69G A70U C71U	-0.443
U2G C27U A43C C46U C66U C71U	-0.292
U2C G6U C27U C66A A69G A70U C71U	-0.525
U2C G6U C71U	-0.0615
U2G A43C C66A A69G A70U	-0.231
U2G A43C C66A A69G A70G	-0.162
U2C G6U C27U A43C A69G A70U C71U	-0.513
U2G A43C C66U A69G A70U	-0.307
U2G A43C C66U A69G A70G	-0.222
U2C G6U A69G A70G C71U	-0.325
U2G A43C A70U C71U	-0.0697
U2C G6U C27U C66U A70U C71U	-0.35
U2G A69G A70U C71U	-0.25
U2C G6U C46U C66A A70U	0.000469
U2C G6U C46U C66A A70G	-0.013
U2G A69G A70G	-0.147
U2G A69G A70U	-0.00206
U2C G6U A70U C71U	-0.102

Variant	yeast fitness (ln)
U2G C27U A43C C66U A69G A70U	-0.346
U2G C27U A43C C66U A69G A70G	-0.348
U2C G6U A43C C66U A70U C71U	-0.531
U2G A43C A69G A70G C71U	-0.168
U2C G6U C46U C66A A70G C71U	-0.0101
U2C G6U C27U C46U A69G A70U C71U	-0.334
U2G A43C C46U A69G A70U C71U	-0.509
U2G A43C	-0.0825
U2C G6U C27U C66U A69G A70U	-0.378
U2C G6U C27U C66U A69G A70G	-0.277
U2G C27U	-0.0566
U2C G6U C46U A69G A70G C71U	-0.236
U2G C27U A43C C66A A69G C71U	-0.355
U2G	-0.0125
U2G A43C C46U A69G A70G	-0.174
U2G A43C C46U A69G A70U	-0.00112
U2G A43C C46U C66U A70U C71U	-0.214
U2G A43C C46U C66U C71U	-0.2
U2C G6U C27U C46U C66U	-0.183
U2C G6U C27U C46U C66A	-0.267
U2G A43C C46U C66U A69G A70U	-0.172
U2G A43C C46U C66U A69G A70G	-0.173
U2C G6U C27U A43C C46U A70G C71U	-0.132
U2G C27U A43C C46U C66U A69G A70U C71U	-0.395

Variant	yeast fitness (ln)
U2C G6U C66A	-0.00733
U2C G6U C66U	-0.0417
U2G A43C C66U A69G C71U	-0.455
U2G A43C C46U C71U	-0.0479
U2G A43C C46U C66A A69G A70U	-0.0871
U2G A43C C46U C66A A69G A70G	-0.186
U2C G6U C46U A70G C71U	-0.0274
U2C G6U C27U A43C C66A A69G A70G C71U	-0.431
U2C G6U C27U A43C C46U A69G C71U	-0.187
U2C G6U C27U C71U	-0.147
U2C G6U A43C C71U	-0.117
U2G A43C A70G	-0.182
U2G A43C A70U	-0.00614
U2G C27U A43C C66A A69G A70U	-0.291
U2G C27U A43C C66A A69G A70G	-0.42
U2C G6U C27U C66U A70G C71U	-0.57
U2G C27U A43C C46U A69G	-0.0569
U2G A69G	-0.112
U2G C27U A43C A70U C71U	-0.235
U2C G6U C27U A43C C46U C66U A70U C71U	-0.317
U2G C27U A43C C46U C66A A69G A70G C71U	-0.183
U2G C27U A43C A70U	-0.0184
U2G C27U A43C A70G	-0.178
